Reference: ChEMBL document CHEMBL4425110, “ICI 56,780 Optimization: Structure-Activity Relationship Studies of 7-(2-Phenoxyethoxy)-4(1H)-quinolones with Antimalarial Activity” (J Med Chem, 2016)

tested on: Plasmodium falciparum; experiment: Antimalarial activity against Plasmodium falciparum TM90-C2B; type: functional, organism-based; conditions: not given

Structure (SMILES)	EC50
CCCCc1cc2c(=O)c(C#N)c[nH]c2cc1OCCOc1ccccc1	3170 nM
CCc1cc2c(=O)c(C(=O)OC)c[nH]c2cc1OCCOc1ccccc1	65.3 nM
COC(=O)c1c[nH]c2cc(OCCOc3ccccc3)ccc2c1=O	73.6 nM
COC(=O)c1c[nH]c2cc(OCCOc3ccccc3)c(C)cc2c1=O	499 nM
COC(=O)c1c[nH]c2cc(OCCCc3ccccc3)ccc2c1=O	> 784 nM
CCCc1cc2c(=O)c(C(=O)OC)c[nH]c2cc1OCCOc1ccccc1	42.4 nM
COC(=O)c1c[nH]c2ccccc2c1=O	6590 nM
CCCCCc1cc2c(=O)c(C(=O)OC)c[nH]c2cc1OCCOc1ccccc1	68.7 nM
COC(=O)c1c[nH]c2cc(OCc3ccccc3)ccc2c1=O	8080 nM
COC(=O)c1c[nH]c2ccc(-c3ccccc3)cc2c1=O	7180 nM
COC(=O)c1c[nH]c2ccc(OCc3ccccc3)cc2c1=O	1100 nM
COC(=O)c1c[nH]c2cc(Cl)ccc2c1=O	5800 nM
COC(=O)c1c[nH]c2ccc(Cl)cc2c1=O	82200 nM
CCOc1ccc2[nH]cc(C(=O)OC)c(=O)c2c1	> 10100 nM
COC(=O)c1c[nH]c2cc(OCCOc3ccccc3)c(Cl)cc2c1=O	617 nM
COC(=O)c1c[nH]c2cc(-c3ccccc3)ccc2c1=O	11300 nM
COC(=O)c1c[nH]c2cc(OCCOc3ccccc3)c(OC)cc2c1=O	11.1 nM
CCCCc1cc2c(=O)c(C(C)=O)c[nH]c2cc1OCCOc1ccccc1	378 nM
CCCCc1ccc2[nH]ccc(=O)c2c1	> 12400 nM
COC(=O)c1c[nH]c2ccc(Oc3ccccc3)cc2c1=O	7060 nM
CCCCc1cc2c(=O)c(I)c(C)[nH]c2cc1OCCOc1ccccc1	5.87 nM
COC(=O)c1c[nH]c2ccc(Oc3ccc(F)cc3)cc2c1=O	5710 nM

tested on: Plasmodium berghei; experiment: Antimalarial activity against Plasmodium berghei infected in mouse assessed as inhibition of parasitemia at 50 mg/kg, po administered as single dose measured on day 3 post drug exposure relative to untreated control; type: functional; conditions: 72 h
How it was run: (§1)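 Two infected mice per compound were each given a single oral dose of 50 mg/kg, suspended in PEG400, on day 1 post-exposure. Parasitemia was assessed on days 3 and 6 post-exposure.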

Structure (SMILES)	inhibition in vivo at 50 mg/kg
COC(=O)c1c[nH]c2cc(OCCCc3ccccc3)ccc2c1=O	69.2%
COC(=O)c1c[nH]c2cc(OCCOc3ccccc3)c(Cl)cc2c1=O	< 1%
CCCCc1cc2c(=O)c(I)c(C)[nH]c2cc1OCCOc1ccccc1	53.9%

tested on: J774; experiment: Cytotoxicity against mouse J774 cells; type: cell-based; conditions: not given

Structure (SMILES)	EC50
CCCCc1cc2c(=O)c(C#N)c[nH]c2cc1OCCOc1ccccc1	> 20000 nM
CCc1cc2c(=O)c(C(=O)OC)c[nH]c2cc1OCCOc1ccccc1	> 20000 nM
COC(=O)c1c[nH]c2cc(OCCOc3ccccc3)ccc2c1=O	> 20000 nM
COC(=O)c1c[nH]c2cc(OCCOc3ccccc3)c(C)cc2c1=O	> 20000 nM
COC(=O)c1c[nH]c2cc(OCCCc3ccccc3)ccc2c1=O	1480 nM
CCCc1cc2c(=O)c(C(=O)OC)c[nH]c2cc1OCCOc1ccccc1	> 20000 nM
COC(=O)c1c[nH]c2ccccc2c1=O	> 20000 nM
CCCCCc1cc2c(=O)c(C(=O)OC)c[nH]c2cc1OCCOc1ccccc1	> 20000 nM
COC(=O)c1c[nH]c2cc(OCc3ccccc3)ccc2c1=O	18900 nM
COC(=O)c1c[nH]c2ccc(-c3ccccc3)cc2c1=O	> 20000 nM
COC(=O)c1c[nH]c2ccc(OCc3ccccc3)cc2c1=O	7590 nM
COC(=O)c1c[nH]c2cc(Cl)ccc2c1=O	> 20000 nM
COC(=O)c1c[nH]c2ccc(Cl)cc2c1=O	> 20000 nM
CCOc1ccc2[nH]cc(C(=O)OC)c(=O)c2c1	> 20000 nM
COC(=O)c1c[nH]c2cc(OCCOc3ccccc3)c(Cl)cc2c1=O	> 20000 nM
COC(=O)c1c[nH]c2cc(-c3ccccc3)ccc2c1=O	> 20000 nM
COC(=O)c1c[nH]c2cc(OCCOc3ccccc3)c(OC)cc2c1=O	> 20000 nM
CCCCc1ccc2[nH]ccc(=O)c2c1	> 20000 nM
COC(=O)c1c[nH]c2ccc(Oc3ccccc3)cc2c1=O	> 20000 nM
COC(=O)c1c[nH]c2ccc(Oc3ccc(F)cc3)cc2c1=O	> 20000 nM

tested on: Plasmodium berghei; experiment: Antimalarial activity against Plasmodium berghei; type: functional, organism-based; conditions: not given
How it was run: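 In vitro liver-stage (exoerythrocytic) assay against P. berghei; the value is the EC50 (nM).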

Structure (SMILES)	EC50
CCCCc1cc2c(=O)c(C#N)c[nH]c2cc1OCCOc1ccccc1	6.09 nM
CCc1cc2c(=O)c(C(=O)OC)c[nH]c2cc1OCCOc1ccccc1	0.737 nM
COC(=O)c1c[nH]c2cc(OCCOc3ccccc3)ccc2c1=O	0.286 nM
COC(=O)c1c[nH]c2cc(OCCOc3ccccc3)c(C)cc2c1=O	152 nM
COC(=O)c1c[nH]c2cc(OCCCc3ccccc3)ccc2c1=O	5.26 nM
CCCc1cc2c(=O)c(C(=O)OC)c[nH]c2cc1OCCOc1ccccc1	< 0.06 nM
COC(=O)c1c[nH]c2ccccc2c1=O	3.65 nM
CCCCCc1cc2c(=O)c(C(=O)OC)c[nH]c2cc1OCCOc1ccccc1	< 0.56 nM
COC(=O)c1c[nH]c2ccc(-c3ccccc3)cc2c1=O	> 179 nM
COC(=O)c1c[nH]c2ccc(OCc3ccccc3)cc2c1=O	127 nM
COC(=O)c1c[nH]c2ccc(Cl)cc2c1=O	46.6 nM
COC(=O)c1c[nH]c2cc(OCCOc3ccccc3)c(Cl)cc2c1=O	0.063 nM
COC(=O)c1c[nH]c2cc(OCCOc3ccccc3)c(OC)cc2c1=O	17.5 nM
CCCCc1ccc2[nH]ccc(=O)c2c1	395 nM

tested on: Plasmodium falciparum; experiment: Antimalarial activity against Plasmodium falciparum W2; type: functional, organism-based; conditions: not given

Structure (SMILES)	EC50
CCCCc1cc2c(=O)c(C#N)c[nH]c2cc1OCCOc1ccccc1	97.2 nM
CCc1cc2c(=O)c(C(=O)OC)c[nH]c2cc1OCCOc1ccccc1	0.461 nM
COC(=O)c1c[nH]c2cc(OCCOc3ccccc3)ccc2c1=O	2.8 nM
COC(=O)c1c[nH]c2cc(OCCOc3ccccc3)c(C)cc2c1=O	2.01 nM
COC(=O)c1c[nH]c2cc(OCCCc3ccccc3)ccc2c1=O	0.711 nM
CCCc1cc2c(=O)c(C(=O)OC)c[nH]c2cc1OCCOc1ccccc1	0.157 nM
COC(=O)c1c[nH]c2ccccc2c1=O	200 nM
CCCCCc1cc2c(=O)c(C(=O)OC)c[nH]c2cc1OCCOc1ccccc1	0.183 nM
COC(=O)c1c[nH]c2cc(OCc3ccccc3)ccc2c1=O	1830 nM
COC(=O)c1c[nH]c2ccc(-c3ccccc3)cc2c1=O	2090 nM
COC(=O)c1c[nH]c2ccc(OCc3ccccc3)cc2c1=O	11.6 nM
COC(=O)c1c[nH]c2cc(Cl)ccc2c1=O	2360 nM
COC(=O)c1c[nH]c2ccc(Cl)cc2c1=O	614 nM
CCOc1ccc2[nH]cc(C(=O)OC)c(=O)c2c1	292 nM
COC(=O)c1c[nH]c2cc(OCCOc3ccccc3)c(Cl)cc2c1=O	9.93 nM
COC(=O)c1c[nH]c2cc(-c3ccccc3)ccc2c1=O	2560 nM
COC(=O)c1c[nH]c2cc(OCCOc3ccccc3)c(OC)cc2c1=O	6.93 nM
CCCCc1cc2c(=O)c(C(C)=O)c[nH]c2cc1OCCOc1ccccc1	9.67 nM
CCCCc1ccc2[nH]ccc(=O)c2c1	352 nM
COC(=O)c1c[nH]c2ccc(Oc3ccccc3)cc2c1=O	381 nM
CCCCc1cc2c(=O)c(I)c(C)[nH]c2cc1OCCOc1ccccc1	0.867 nM
COC(=O)c1c[nH]c2ccc(Oc3ccc(F)cc3)cc2c1=O	117 nM

tested on: not listed separately; experiment: Liver blood index, ratio of EC50 for Plasmodium falciparum W2 to EC50 for Plasmodium berghei; type: functional; conditions: not given
How it was run: (§2)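 Liver-stage EC50 measured in vitro against P. berghei. Liver blood index is the blood-stage EC50 divided by the P. berghei EC50, using either W2 or TM90-C2B as the blood-stage strain.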

Structure (SMILES)	Ratio EC50
CCCCc1cc2c(=O)c(C#N)c[nH]c2cc1OCCOc1ccccc1	15.7
CCc1cc2c(=O)c(C(=O)OC)c[nH]c2cc1OCCOc1ccccc1	0.626
COC(=O)c1c[nH]c2cc(OCCOc3ccccc3)ccc2c1=O	9.79
COC(=O)c1c[nH]c2cc(OCCOc3ccccc3)c(C)cc2c1=O	0.013
COC(=O)c1c[nH]c2cc(OCCCc3ccccc3)ccc2c1=O	0.14
COC(=O)c1c[nH]c2ccccc2c1=O	54.8
COC(=O)c1c[nH]c2ccc(OCc3ccccc3)cc2c1=O	0.091
COC(=O)c1c[nH]c2ccc(Cl)cc2c1=O	13.2
COC(=O)c1c[nH]c2cc(OCCOc3ccccc3)c(Cl)cc2c1=O	158
COC(=O)c1c[nH]c2cc(OCCOc3ccccc3)c(OC)cc2c1=O	0.396
CCCCc1ccc2[nH]ccc(=O)c2c1	0.89

tested on: not listed separately; experiment: Liver blood index, ratio of EC50 for Plasmodium falciparum TM90-C2B to EC50 for Plasmodium berghei; type: functional; conditions: not given; how it was run: as §2

Structure (SMILES)	Ratio EC50
CCCCc1cc2c(=O)c(C#N)c[nH]c2cc1OCCOc1ccccc1	521
CCc1cc2c(=O)c(C(=O)OC)c[nH]c2cc1OCCOc1ccccc1	88.6
COC(=O)c1c[nH]c2cc(OCCOc3ccccc3)ccc2c1=O	257
COC(=O)c1c[nH]c2cc(OCCOc3ccccc3)c(C)cc2c1=O	3.28
COC(=O)c1c[nH]c2ccccc2c1=O	1810
COC(=O)c1c[nH]c2ccc(OCc3ccccc3)cc2c1=O	8.66
COC(=O)c1c[nH]c2ccc(Cl)cc2c1=O	1760
COC(=O)c1c[nH]c2cc(OCCOc3ccccc3)c(Cl)cc2c1=O	9790
COC(=O)c1c[nH]c2cc(OCCOc3ccccc3)c(OC)cc2c1=O	0.634

tested on: Plasmodium berghei; experiment: Antimalarial activity against Plasmodium berghei infected in mouse assessed as inhibition of parasitemia at 50 mg/kg, po administered as single dose measured on day 6 post drug exposure relative to untreated control; type: functional; conditions: 144 h; how it was run: as §1

Structure (SMILES)	inhibition in vivo at 50 mg/kg
COC(=O)c1c[nH]c2cc(OCCCc3ccccc3)ccc2c1=O	47.1%
COC(=O)c1c[nH]c2ccc(OCc3ccccc3)cc2c1=O	< 1%
COC(=O)c1c[nH]c2cc(OCCOc3ccccc3)c(Cl)cc2c1=O	< 1%
CCCCc1cc2c(=O)c(I)c(C)[nH]c2cc1OCCOc1ccccc1	19.6%

tested on: Plasmodium falciparum; experiment: Resistance index, ratio of EC50 for Plasmodium falciparum TM90-C2B to EC50 for Plasmodium falciparum W2; type: functional; conditions: not given

Structure (SMILES)	Ratio EC50
CCCCc1cc2c(=O)c(C#N)c[nH]c2cc1OCCOc1ccccc1	32.6
CCc1cc2c(=O)c(C(=O)OC)c[nH]c2cc1OCCOc1ccccc1	142
COC(=O)c1c[nH]c2cc(OCCOc3ccccc3)ccc2c1=O	26.3
COC(=O)c1c[nH]c2cc(OCCOc3ccccc3)c(C)cc2c1=O	248
COC(=O)c1c[nH]c2cc(OCCCc3ccccc3)ccc2c1=O	>1100
CCCc1cc2c(=O)c(C(=O)OC)c[nH]c2cc1OCCOc1ccccc1	270
COC(=O)c1c[nH]c2ccccc2c1=O	33
CCCCCc1cc2c(=O)c(C(=O)OC)c[nH]c2cc1OCCOc1ccccc1	375
COC(=O)c1c[nH]c2cc(OCc3ccccc3)ccc2c1=O	4.42
COC(=O)c1c[nH]c2ccc(-c3ccccc3)cc2c1=O	3.44
COC(=O)c1c[nH]c2cc(Cl)ccc2c1=O	2.46
COC(=O)c1c[nH]c2ccc(Cl)cc2c1=O	134
CCOc1ccc2[nH]cc(C(=O)OC)c(=O)c2c1	>34.6
COC(=O)c1c[nH]c2cc(OCCOc3ccccc3)c(Cl)cc2c1=O	62.1
COC(=O)c1c[nH]c2cc(-c3ccccc3)ccc2c1=O	4.41
COC(=O)c1c[nH]c2cc(OCCOc3ccccc3)c(OC)cc2c1=O	1.6
CCCCc1cc2c(=O)c(C(C)=O)c[nH]c2cc1OCCOc1ccccc1	39.1
CCCCc1ccc2[nH]ccc(=O)c2c1	>35.2
COC(=O)c1c[nH]c2ccc(Oc3ccccc3)cc2c1=O	18.5
CCCCc1cc2c(=O)c(I)c(C)[nH]c2cc1OCCOc1ccccc1	6.77
COC(=O)c1c[nH]c2ccc(Oc3ccc(F)cc3)cc2c1=O	48.8
